The target of assay [1] is Sodium/potassium-transporting ATPase. Kind of assay: 50% displacement of the specific [3H]ouabain binding from the dog kidney Na+/K+ ATPase. Type of assay: protein-complex assay, Canis lupus familiaris. An outline of the steps: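 [3H]ouabain binding was measured on isolated, purified dog kidney Na+,K+-ATPase (α1 isoform), with compounds used within 1–4 h of dissolution.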

For assay [2], the species on record is Cavia porcellus. Kind of assay: Concentration of compound to obtain maximum inotropic activity on electrically driven guinea pig left atrium. The class given is functional, Cardiac atrium. An outline of the steps:
(§1)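 Electrically paced guinea pig left atria (platinum electrodes, 1 Hz, 1 ms pulses at twice threshold voltage) were equilibrated for 60 min. Cumulative compound concentrations were then added, each left in contact until maximal response or arrhythmias appeared. Force of contraction was recorded.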

The species named for assay [3] is Cavia porcellus. Kind of assay: Maximal increase in force of contraction in electrically driven guinea pig left atrium. The class given is functional, Cardiac atrium. An outline of the steps: as §1
The target of assay [4] is Sodium/potassium-transporting ATPase. Kind of assay: 30% displacement of the specific [3H]ouabain binding from the dog kidney Na+/K+ ATPase. Type of assay: protein-complex assay, Canis lupus familiaris.
Assay [5] has the same target. Kind of assay: 35% displacement of the specific [3H]-ouabain binding from the dog kidney Na+/K+ ATPase. Type of assay: protein-complex assay, Canis lupus familiaris.
Assay [6] shares this target. Kind of assay: 20% displacement of the specific [3H]ouabain binding from the dog kidney Na+/K+ ATPase. The class given is protein-complex assay, Canis lupus familiaris.
The species entered for assay [7] is Cavia porcellus. Kind of assay: Concentration of compound producing 50% of the maximal increase in force of contraction in electrically driven guinea pig left atrium. Type of assay: functional. To be noted: Cardiac atrium. An outline of the steps:
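Whole guinea pig left atria were paced through platinum electrodes with 1 Hz square-wave pulses (1 ms, twice threshold voltage) and equilibrated for 60 min. Compounds were then added cumulatively, each concentration held until maximal response or arrhythmia. The concentration giving half-maximal increase in contractile force was calculated from concentration–response curves.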

The target in assay [8] is Sodium/potassium-transporting ATPase. Kind of assay: 45% displacement of the specific [3H]ouabain binding from the dog kidney Na+/K+ ATPase. The class given is protein-complex assay, Canis lupus familiaris.

A value given as a limit tells only on which side of the number the result lay.

These results are taken from ChEMBL document CHEMBL1135396, “Synthesis and inotropic activity of 1-(O-aminoalkyloximes) of perhydroindene derivatives as simplified digitalis-like compounds acting on the Na(+),K(+)-ATPase” (J Med Chem, 2002).

What is called IC50 is the concentration that inhibits the measured activity by half. By EC50 is commonly meant the concentration that produces a half-maximal response. A higher EC50 goes with a need for much substance.

For the compound `CN(C)CCO/N=C/[C@H]1CC[C@]2(O)C[C@H](CC3CCCCC3)CC[C@]12C`, the IC50 in assay [1] came to 100 µM. Same read-out and setting: with `CN(C)CCO/N=C/[C@H]1CC[C@]2(O)CC([C@H]3CC[C@H](O)CC3)CC[C@]12C` (some centres not stated) the figure was 1 µM. `CN(C)CCO/N=C/C=C/[C@H]1CC[C@]2(O)[C@@H]3CC[C@@H]4C[C@@H](O)CC[C@]4(C)[C@H]3CC[C@]12C` gave an IC50 in assay [1] of 0.025 µM. In addition, the “Concentration giving maximal inotropic effect” value in the assay filed under Cavia porcellus [2] was found to be 0.3 µM. Also, the “Increase (Emax)” value in the assay filed under Cavia porcellus [3] turned out to be 191%. With `C[C@]12CC[C@H](C3CCCCC3)C[C@@]1(O)CC[C@@H]2C1=CC(=O)OC1`, the IC50 in assay [4] is more than 10 µM. On to `C[C@H]1O[C@@H](O[C@H]2[C@@H](O)C[C@H](O[C@H]3[C@@H](O)C[C@H](O[C@H]4CC[C@@]5(C)[C@H](CC[C@@H]6[C@@H]5C[C@@H](O)[C@]5(C)[C@@H](C7=CC(=O)OC7)CC[C@]65O)C4)O[C@@H]3C)O[C@@H]2C)C[C@H](O)[C@@H]1O` [DIGOXIN], for which the “Concentration giving maximal inotropic effect” value in the assay filed under Cavia porcellus [2] turned out to be 1 µM. Besides, in the assay filed under Cavia porcellus [3], the “Increase (Emax)” value was 184%. Take `C[C@]12CC[C@H](c3ccccc3)C[C@@]1(O)CC[C@@H]2/C=N/N=C(N)N`: the IC50 in assay [5] is more than 100 µM. `CN(C)CCONC[C@H]1CC[C@]2(O)C[C@@H](c3ccccc3)CC[C@]12C`: in assay [1], the half-inhibitory concentration (IC50) was 10 µM. On the same count and under the same terms, with `CN(C)CCO/N=C/[C@H]1CC[C@]2(O)C[C@@H](c3cccnc3)CC[C@]12C` the figure was 13 µM. `CN(C)CCO/N=C/[C@H]1CC[C@]2(O)[C@@H]3CC[C@@H]4C[C@@H](O)CC[C@]4(C)[C@H]3CC[C@]12C` showed a half-maximal inhibitory concentration (IC50) in assay [1] of 0.04 µM. In addition, the “Increase (Emax)” value in the assay listed under Cavia porcellus [3] came out at 39%. On to `C[C@]12CC[C@H](c3ccccc3)C[C@@]1(O)CC[C@@H]2CNOCCN`, for which the IC50 in assay [1] is 20 µM.

`CC(/C=N/N=C(N)N)=C\[C@H]1CC[C@]2(O)C[C@@H](C3CCCCC3)CC[C@]12C` had a half-maximal inhibitory concentration (IC50) in assay [5] of more than 100 µM. Compound `CN(C)CCO/N=C/[C@H]1CC[C@]2(O)C[C@@H](c3ccc(OCCN(C)C)cc3)CC[C@]12C` came in with an IC50 in assay [1] of 1 µM. This lies in the single-digit micromolar range. `CN(C)CCO/N=C/[C@H]1CC[C@]2(O)CC([C@H]3CC[C@@H](O)CC3)CC[C@]12C` (some centres not stated) showed an IC50 in assay [1] of 1.6 µM.

For `C[C@]12CCCC[C@@]1(O)CC[C@@H]2/C=N/OCCCN`, in assay [6], the IC50 is more than 100 µM. The compound `CN(C)CCO/N=C/CC[C@H]1CC[C@]2(O)C[C@@H](C3CCCCC3)CC[C@]12C` had an IC50 in assay [1] of 5 µM.

For `C[C@]12CC[C@H](C3CCCCC3)C[C@@]1(O)CC[C@@H]2/C=N/OCCCN`, the IC50 in assay [1] is 0.8 µM. Same read-out and setting: the figure for `CN(C)CCO/N=C/[C@H]1CC[C@]2(O)C/C(=C\c3ccccc3)CC[C@]12C` is 8 µM; for `C[C@]12CC[C@H](c3ccccc3)C[C@@]1(O)CC[C@@H]2/C=N/OCCN` it is 4 µM.

Consider `CN(C)CCO/N=C/[C@H]1CC[C@]2(O)C[C@@H](c3ccc(CO)cc3)CC[C@]12C`, for which the IC50 in assay [1] stood at 8 µM. The same measure, in the same setting: the figure for `C[C@]12CC[C@H](C3CCCCC3)C[C@@]1(O)CC[C@@H]2/C=C/C=N/N=C(N)N` is 16 µM. On the same count and under the same terms, with `Cc1ccc([C@H]2CC[C@]3(C)[C@@H](/C=N/OCCN)CC[C@]3(O)C2)cc1` the figure was 6.3 µM. The same measure, in the same setting: with `Cc1cccc([C@H]2CC[C@]3(C)[C@@H](/C=N/OCCN(C)C)CC[C@]3(O)C2)c1` the figure was 5 µM.

Consider `CN(C)CCO/N=C/C=C/[C@H]1CC[C@]2(O)C[C@@H](C3CCCCC3)CC[C@]12C`, for which the 50% inhibitory concentration (IC50) in assay [1] was found to be 1 µM. The “Concentration giving maximal inotropic effect” value in the assay listed under Cavia porcellus [2] worked out at 100 µM. For the same compound, in the assay listed under Cavia porcellus [7], the concentration for a half-maximal effect (EC50) was 20 µM. Moreover, in the assay listed under Cavia porcellus [3], the “Increase (Emax)” value was 50%. Turning to `Cc1cccc([C@H]2CC[C@]3(C)[C@@H](/C=N/OCCN)CC[C@]3(O)C2)c1`, the IC50 in assay [1] came out at 3.2 µM. In turn, `CN(C)CCO/N=C/[C@H]1CC[C@]2(O)C[C@@H](c3cccc(CO)c3)CC[C@]12C` returned an IC50 in assay [1] of 5 µM. `CN(C)CCO/N=C/[C@H]1CC[C@]2(O)C/C(=C/c3ccccc3)CC[C@]12C`: the IC50 in assay [1] amounted to 50 µM. Regarding `C[C@]12CC[C@H](c3ccc(CO)cc3)C[C@@]1(O)CC[C@@H]2/C=N/OCCN`, in assay [1], the IC50 stood at 2.5 µM. Compared with the last compound, the IC50 is about 20-fold lower. In the case of `C[C@]12CC[C@H](C3CCCCC3)C[C@@]1(O)CC[C@@H]2/C=N/OCCCCN`, the IC50 in assay [1] is 13 µM. Compound `CN(C)CCO/N=C/[C@H]1CC[C@]2(O)C[C@@H](C3CCCCC3)CC[C@]12C` came in with an IC50 in assay [1] of 1.6 µM. Besides, the “Concentration giving maximal inotropic effect” value in the assay filed under Cavia porcellus [2] turned out to be 100 µM. Further, it took 12 µM to reach a half-maximal effect in the assay filed under Cavia porcellus [7] (EC50). Also, in the assay listed under Cavia porcellus [3], the “Increase (Emax)” value turned out to be 70%.

In assay [1], `CN(C)CCCCO/N=C/[C@H]1CC[C@]2(O)C[C@@H](C3CCCCC3)CC[C@]12C` came in with a half-inhibitory concentration (IC50) of 10 µM. Same read-out and setting: the figure for `CN(C)CCO/N=C\C[C@H]1CC[C@]2(O)C[C@@H](C3CCCCC3)CC[C@]12C` is 1.6 µM. For the compound `C[C@]12CC[C@H](O)C[C@H]1CC[C@@H]1[C@@H]2CC[C@]2(C)[C@@H](C3=CC(=O)OC3)CC[C@]12O` [DIGITOXIGENIN], the “Concentration giving maximal inotropic effect” value in the assay filed under Cavia porcellus [2] turned out to be 3 µM. Besides, the “Increase (Emax)” value in the assay filed under Cavia porcellus [3] amounted to 200%. Regarding `C[C@]12CC[C@H](C3CCCCC3)C[C@@]1(O)CC[C@@H]2/C=N/OCCN`, in assay [1], the half-maximal inhibitory concentration (IC50) worked out at 1 µM. The compound `Cc1ccc([C@H]2CC[C@]3(C)[C@@H](/C=N/OCCN(C)C)CC[C@]3(O)C2)cc1` registered an IC50 in assay [1] of 10 µM. Compared with the last compound, the IC50 is about 10-fold higher. The same measure, in the same setting: with `CN(C)CCO/N=C/[C@H]1CC[C@]2(O)C[C@@H](Cc3ccccc3)CC[C@]12C` the figure was 3.2 µM; with `CC(/C=N/OCCN)=C\[C@H]1CC[C@]2(O)C[C@@H](C3CCCCC3)CC[C@]12C`, 1.3 µM; with `CC(/C=N/OCCN(C)C)=C\[C@H]1CC[C@]2(O)C[C@@H](C3CCCCC3)CC[C@]12C`, 2 µM.

In assay [1], `C[C@]12CC[C@H](C3CCCCC3)C[C@@]1(O)CC[C@@H]2/C=C/C=N/OCCN` showed an IC50 of 1 µM. Moreover, the “Concentration giving maximal inotropic effect” value in the assay filed under Cavia porcellus [2] turned out to be 100 µM. The same compound gave an EC50 in the assay filed under Cavia porcellus [7] of 15 µM. Also, the “Increase (Emax)” value in the assay filed under Cavia porcellus [3] turned out to be 90%. Regarding `C[C@]12CC[C@H](O)C[C@H]1CC[C@@H]1[C@@H]2CC[C@]2(C)[C@@H](/C=C/C=N/OCCN)CC[C@]12O`, the concentration for half-maximal inhibition (IC50) in assay [1] was found to be 0.016 µM. Further, the “Concentration giving maximal inotropic effect” value in the assay listed under Cavia porcellus [2] came to 0.3 µM. Moreover, the “Increase (Emax)” value in the assay listed under Cavia porcellus [3] was determined as 155%. `CN(C)CCCO/N=C/[C@H]1CC[C@]2(O)C[C@@H](C3CCCCC3)CC[C@]12C` registered an IC50 in assay [1] of 3.2 µM. Still for that read-out and setting: the figure for `C[C@]12CC[C@H](C3CCCCC3)C[C@@]1(O)CC[C@@H]2C/C=N\OCCN` is 1.6 µM. Regarding `CN(C)CCO/N=C/[C@H]1CC[C@]2(O)C[C@H](c3ccccc3)CC[C@]12C`, the concentration for half-maximal inhibition (IC50) in assay [4] is more than 100 µM.

For the compound `CN(C)CCO/N=C/[C@H]1CC[C@]2(O)C[C@@H](CC3CCCCC3)CC[C@]12C`, in assay [1], the half-inhibitory concentration (IC50) stood at 4 µM. Same read-out and setting: with `C[C@]12CC[C@H](C3CCCCC3)C[C@@]1(O)CC[C@@H]2/C=N/N=C(N)N` the figure was 63 µM; with `CN(C)CCO/N=C/[C@H]1CC[C@]2(O)C[C@@H](c3ccncc3)CC[C@]12C`, 2.5 µM. On the same count and under the same terms, with `C[C@]12CC[C@H](C3CCCCC3)C[C@@]1(O)CC[C@@H]2CC/C=N/OCCN` the figure was 3.2 µM; with `CN(C)CCO/N=C/[C@H]1CC[C@]2(O)C[C@@H](c3ccc(O)cc3)CC[C@]12C`, 2.5 µM; with `CN(C)CCO/N=C/[C@H]1CC[C@]2(O)C[C@@H](c3ccccc3)CC[C@]12C`, 3.2 µM. `C[C@]12CC[C@H](c3cccc(CO)c3)C[C@@]1(O)CC[C@@H]2/C=N/OCCN`: in assay [1], the half-inhibitory concentration (IC50) stood at 2.5 µM. Still for that read-out and setting: the figure for `CN(C)CCO/N=C/[C@H]1CC[C@]2(O)C[C@@H](c3cccc(O)c3)CC[C@]12C` is 10 µM. In assay [8], `CN(C)CCO/N=C/[C@H]1CC[C@]2(O)C[C@H](Cc3ccccc3)CC[C@]12C` returned a concentration for half-maximal inhibition (IC50) of more than 100 µM.
